In the M2OR odorant receptor database:
Where a chain is given by its changes, count along the chain named.

target: T1, OR2W1 (Homo sapiens) (UniProt Q9Y3N9); settings: stereoisomer not certain
T1 sequence (whole entry): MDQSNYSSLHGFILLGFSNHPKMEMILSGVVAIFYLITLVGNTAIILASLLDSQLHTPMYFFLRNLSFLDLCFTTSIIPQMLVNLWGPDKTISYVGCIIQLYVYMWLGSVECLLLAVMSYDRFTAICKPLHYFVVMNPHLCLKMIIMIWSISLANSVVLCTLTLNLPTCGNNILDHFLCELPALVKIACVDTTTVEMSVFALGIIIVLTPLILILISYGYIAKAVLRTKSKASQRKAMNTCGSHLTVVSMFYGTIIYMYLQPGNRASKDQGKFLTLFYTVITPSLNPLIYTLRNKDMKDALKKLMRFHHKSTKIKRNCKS
Method in brief: (§1)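 Assay methods differ from source to source, frequently being transient luciferase assays in mammalian cell lines. For each receptor–molecule pair, the label responsive (active) applies when the original authors judged the measured signal statistically different from baseline, and non-responsive (inactive) applies otherwise.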

Compound | odorant receptor agonist call
CSCSC | inactive
CCCCCOC(=O)CCCCC | inactive
CC(=O)O | inactive
CCCCCCCCCCO | active
CCc1ncc(C)nc1CC | inactive
CCCCCC(=O)CC(C)=O | active
C=CCSC | inactive
O=c1ccc2ccccc2o1 | active
CCC(=O)C(C)=O | inactive
c1coc(CSCc2ccco2)c1 | active
CCCCCCCC(=O)[O-].[H+] | active
CCOc1ccc2ccccc2c1 | active
CC(=O)C(C)O (configuration not stated) | inactive
CCCCCCCC1CCCC(=O)O1 (configuration not stated) | inactive
CSSc1ccoc1C | inactive
CCOC(=O)C(C)CC (configuration not stated) | active
CCC=CCCC=CC=O | active

Compound | odorant receptor agonist call
CC(=O)OCCC(C)C | active
CCCCCC1CCCC(=O)O1 (configuration not stated) | inactive
CC(=O)C1=NCCS1 | inactive
CCCCC(=O)C(C)=O | inactive
CCCCC(C)CCC(=O)O (configuration not stated) | inactive
CSSCc1ccco1 | active
CCCCCCCCO | active
CCCCCC1=C(C)CCC1=O | active
CCCC1CCCC(=O)O1 (configuration not stated) | active
Cc1cccc(C)c1O | inactive
O=C(c1ccccc1)c1ccccc1 | active
CCCCC(=O)CC(C)=O | active
CSCCCO | inactive
CCCc1ccc(O)c(OC)c1 | inactive
CCC(=O)C(=O)CC | active
C=C(C)c1ccc(C)cc1 | active
Cc1c[nH]c2ccccc12 | inactive

tested on: T2, OR2W1; settings: stereoisomer not certain
T2 sequence (whole entry): T1 sequence (whole entry) with D296N
Method in brief: as §1

Compound | odorant receptor agonist call
O=c1ccc2ccccc2o1 | active
c1coc(CSCc2ccco2)c1 | active
CCCCCCCC(=O)[O-].[H+] | active
CCOC(=O)C(C)CC (configuration not stated) | active
CCC=CCCC=CC=O | active
CC(=O)OCCC(C)C | active
CSSCc1ccco1 | active
CCCC1CCCC(=O)O1 (configuration not stated) | active
C=C(C)c1ccc(C)cc1 | active

tested on: T3, OR2W1; settings: stereoisomer not certain
T3 sequence (whole entry): T1 sequence (whole entry) with M81V
Method in brief: as §1

Compound | odorant receptor agonist call
O=c1ccc2ccccc2o1 | inactive
c1coc(CSCc2ccco2)c1 | active
CCCCCCCC(=O)[O-].[H+] | inactive
CCOC(=O)C(C)CC (configuration not stated) | inactive
CCC=CCCC=CC=O | active
CC(=O)OCCC(C)C | active
CSSCc1ccco1 | active
CCCC1CCCC(=O)O1 (configuration not stated) | inactive
C=C(C)c1ccc(C)cc1 | active
